According to ChEMBL document CHEMBL5696442, “Discovery of type II inhibitors of TGFβ-activated kinase 1 (TAK1) and mitogen-activated protein kinase kinase kinase kinase 2 (MAP4K2)” (J Med Chem, 2015):
Active and inactive are the calls of the source. The rule behind the calls is not given here.

Columns and labels:
[1] = target: STE20-related kinase adapter protein alpha (Homo sapiens) (UniProt Q7RTN6); experiment: Inhibition of STLK5 ACT labeling site in human Huh-7 cell lysate at 1 uM by KiNativ Profiling analysis relative to control; type: subcellular
[2] = target: Protein kinase C beta type (Homo sapiens) (UniProt P05771); experiment: Inhibition of PKCb Lys2 labeling site in human Huh-7 cell lysate at 1 uM by KiNativ Profiling analysis relative to control; type: subcellular
[3] = target: Casein kinase I isoform alpha (Homo sapiens) (UniProt P48729); experiment: Inhibition of CK1a Lys2 labeling site in human Huh-7 cells at 1 uM by KiNativ Profiling analysis relative to control; type: cell-based
[4] = target: Ribosomal protein S6 kinase alpha-1 (Homo sapiens) (UniProt Q15418); experiment: Inhibition of RSK1 domain2 ACT labeling site in human Huh-7 cell lysate at 1 uM by KiNativ Profiling analysis relative to control; type: subcellular
[5] = target: Cyclin-dependent kinase 8 (Homo sapiens) (UniProt P49336); experiment: Inhibition of CDK8 Lys2 labeling site in human Huh-7 cell lysate at 1 uM by KiNativ Profiling analysis relative to control; type: subcellular
[6] = target: Serine/threonine-protein kinase 17A (Homo sapiens) (UniProt Q9UEE5); experiment: Inhibition of DRAK1 (unknown origin) at 1 uM by Ambit Kinomescan binding assay relative to control; values are per cent of control
[7] = target: Bone morphogenetic protein receptor type-1A (Homo sapiens) (UniProt P36894); experiment: Inhibition of BMPR1A (unknown origin) at 1 uM by Ambit Kinomescan binding assay relative to control; values are per cent of control
[8] = target: Ribosomal protein S6 kinase alpha-3 (Homo sapiens) (UniProt P51812); experiment: Inhibition of RSK2 domain1 Lys2 labeling site harbouring DLKPENILLDEEGHIK in human A-375 cells at 5 uM by KiNativ Profiling analysis relative to control; type: cell-based
Procedure, shortened: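 Live A375 melanoma cells treated with compound at 5 or 0.5 μM, then lysed. Lysate kinases were labeled with a lysine-reactive ATP or ADP-biotin probe. Inhibition was read as protection of labeling sites from the probe.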

[9] = target: Serine/threonine-protein kinase Nek6 (Homo sapiens) (UniProt Q9HC98); experiment: Inhibition of NEK6 (unknown origin) at 1 uM by Ambit Kinomescan binding assay relative to control; values are per cent of control
[10] = target: Transient receptor potential cation channel subfamily M member 6 (Homo sapiens) (UniProt Q9BX84); experiment: Inhibition of TRPM6 (unknown origin) at 1 uM by Ambit Kinomescan binding assay relative to control
[11] = target: Serine/threonine-protein kinase PAK 3 (Homo sapiens) (UniProt O75914); experiment: Inhibition of PAK3 (unknown origin) at 1 uM by Ambit Kinomescan binding assay relative to control; values are per cent of control
[12] = target: Focal adhesion kinase 1 (Homo sapiens) (UniProt Q05397); experiment: Inhibition of FAK Lys1 labeling site in human A-375 cells at 5 uM by KiNativ Profiling analysis relative to control; type: cell-based
[13] = target: 5'-AMP-activated protein kinase catalytic subunit alpha-1 (Homo sapiens) (UniProt Q13131); experiment: Inhibition of AMPK-alpha1 (unknown origin) at 10 uM by Ambit Kinomescan binding assay relative to control
[14] = target: Serine/threonine-protein kinase/endoribonuclease IRE1 (Homo sapiens) (UniProt O75460); experiment: Inhibition of IRE1 Lys2 labeling site in human A-375 cells at 0.05 uM by KiNativ Profiling analysis relative to control; type: cell-based
[15] = target: Serine/threonine-protein kinase ATR (Homo sapiens) (UniProt Q13535); experiment: Inhibition of ATR ATP labeling site in human Huh-7 cells at 10 uM by KiNativ Profiling analysis relative to control; type: cell-based
[16] = target: Vascular endothelial growth factor receptor 3 (Homo sapiens) (UniProt P35916); experiment: Inhibition of FLT4 (unknown origin) at 10 uM by Ambit Kinomescan binding assay relative to control
[17] = target: Serine/threonine-protein kinase N2 (Homo sapiens) (UniProt Q16513); experiment: Inhibition of PKN2 Lys2 labeling site in human A-375 cells at 0.5 uM by KiNativ Profiling analysis relative to control; type: cell-based
[18] = target: Serine/threonine-protein kinase Nek7 (Homo sapiens) (UniProt Q8TDX7); experiment: Inhibition of NEK7 (unknown origin) at 10 uM by Ambit Kinomescan binding assay
[19] = target: Phosphorylase b kinase gamma catalytic chain, skeletal muscle/heart isoform (Homo sapiens) (UniProt Q16816); experiment: Inhibition of PHKG1 (unknown origin) at 10 uM by Ambit Kinomescan binding assay
[20] = target: Mitogen-activated protein kinase 14 (Homo sapiens, UniProt Q16539); experiment: Inhibition of p38alpha K2 labeling site in human Huh-7 cells at 10 uM by KiNativ Profiling analysis relative to control; type: cell-based
[21] = target: T1, Acylglycerol kinase, mitochondrial (Homo sapiens) (UniProt Q53H12); experiment: Inhibition of AGK ATP labeling site in human Huh-7 cells at 10 uM by KiNativ Profiling analysis relative to control; type: cell-based
T1 sequence (whole entry): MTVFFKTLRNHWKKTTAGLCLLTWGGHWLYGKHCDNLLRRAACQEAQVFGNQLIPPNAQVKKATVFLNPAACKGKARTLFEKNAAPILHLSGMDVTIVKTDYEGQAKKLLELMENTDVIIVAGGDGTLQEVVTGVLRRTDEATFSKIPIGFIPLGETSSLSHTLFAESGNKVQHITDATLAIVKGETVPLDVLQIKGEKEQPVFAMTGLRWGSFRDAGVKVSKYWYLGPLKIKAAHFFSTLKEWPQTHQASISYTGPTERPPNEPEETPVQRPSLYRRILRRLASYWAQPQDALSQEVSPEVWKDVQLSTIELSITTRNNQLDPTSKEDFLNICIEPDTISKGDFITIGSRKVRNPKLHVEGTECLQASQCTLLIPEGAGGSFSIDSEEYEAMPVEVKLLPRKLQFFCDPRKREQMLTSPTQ

[22] = target: Dual specificity mitogen-activated protein kinase kinase; MEK1/2 (Homo sapiens) (UniProt P36507+Q02750); experiment: Inhibition of MAP2K1/2 K2 labeling site in human Huh-7 cells at 1 uM by KiNativ Profiling analysis relative to control; type: cell-based
RAW = experiment: Inhibition of LPS induced JNK1/2 phosphorylation in mouse RAW cells preincubated for 1 hr followed by LPS stimulation and measured after 30 mins by Western blot analysis; type: functional, cell-based; conditions: dose 0.01-10 µM

Sequence of STE20-related kinase adapter protein alpha (Homo sapiens) (Q7RTN6 whole entry): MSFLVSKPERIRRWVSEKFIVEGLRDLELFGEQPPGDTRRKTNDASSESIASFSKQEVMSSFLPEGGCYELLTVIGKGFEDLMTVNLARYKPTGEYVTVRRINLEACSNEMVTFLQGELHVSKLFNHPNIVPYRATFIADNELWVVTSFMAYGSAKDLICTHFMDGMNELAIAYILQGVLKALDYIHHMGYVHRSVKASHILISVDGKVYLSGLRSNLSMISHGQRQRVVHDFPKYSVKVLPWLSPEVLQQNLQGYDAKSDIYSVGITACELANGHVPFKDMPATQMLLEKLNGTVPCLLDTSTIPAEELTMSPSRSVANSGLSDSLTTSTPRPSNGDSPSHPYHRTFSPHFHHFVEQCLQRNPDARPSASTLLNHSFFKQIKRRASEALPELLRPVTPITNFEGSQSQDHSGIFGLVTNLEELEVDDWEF
Sequence of Serine/threonine-protein kinase Nek6 (Homo sapiens) (Q9HC98 whole entry): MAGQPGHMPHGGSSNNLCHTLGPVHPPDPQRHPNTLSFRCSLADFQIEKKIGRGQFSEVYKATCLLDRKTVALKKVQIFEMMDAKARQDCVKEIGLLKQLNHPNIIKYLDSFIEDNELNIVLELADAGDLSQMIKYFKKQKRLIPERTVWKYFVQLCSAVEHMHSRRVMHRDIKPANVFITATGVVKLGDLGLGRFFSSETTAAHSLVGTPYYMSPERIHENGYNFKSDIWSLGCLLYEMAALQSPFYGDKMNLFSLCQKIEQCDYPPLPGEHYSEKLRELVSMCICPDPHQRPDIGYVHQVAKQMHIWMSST
Sequence of Serine/threonine-protein kinase N2 (Homo sapiens) (Q16513 whole entry, looked up): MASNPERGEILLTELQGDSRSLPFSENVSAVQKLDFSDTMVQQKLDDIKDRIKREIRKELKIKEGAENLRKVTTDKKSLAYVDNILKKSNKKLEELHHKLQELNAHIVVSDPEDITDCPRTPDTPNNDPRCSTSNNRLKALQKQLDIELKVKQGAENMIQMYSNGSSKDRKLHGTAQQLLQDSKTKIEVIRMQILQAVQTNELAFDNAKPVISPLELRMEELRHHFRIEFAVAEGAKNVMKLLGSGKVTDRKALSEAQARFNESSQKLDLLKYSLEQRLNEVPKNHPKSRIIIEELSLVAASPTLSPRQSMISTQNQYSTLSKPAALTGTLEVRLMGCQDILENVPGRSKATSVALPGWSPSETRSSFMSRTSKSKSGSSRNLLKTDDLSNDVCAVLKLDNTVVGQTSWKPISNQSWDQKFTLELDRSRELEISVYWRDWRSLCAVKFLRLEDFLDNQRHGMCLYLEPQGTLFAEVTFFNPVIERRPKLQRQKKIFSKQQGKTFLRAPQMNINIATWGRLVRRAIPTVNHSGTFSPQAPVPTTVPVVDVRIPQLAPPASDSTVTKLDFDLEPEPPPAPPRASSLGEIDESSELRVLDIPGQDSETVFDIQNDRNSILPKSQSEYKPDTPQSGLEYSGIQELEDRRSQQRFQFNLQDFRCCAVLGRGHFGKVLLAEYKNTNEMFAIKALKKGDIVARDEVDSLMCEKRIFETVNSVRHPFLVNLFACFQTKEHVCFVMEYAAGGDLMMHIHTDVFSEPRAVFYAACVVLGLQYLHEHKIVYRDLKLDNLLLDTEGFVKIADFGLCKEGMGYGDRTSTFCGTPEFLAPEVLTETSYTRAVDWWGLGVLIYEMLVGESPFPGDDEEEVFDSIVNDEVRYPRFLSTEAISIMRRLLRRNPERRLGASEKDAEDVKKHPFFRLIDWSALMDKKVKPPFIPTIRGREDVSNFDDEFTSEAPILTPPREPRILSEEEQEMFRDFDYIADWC
Sequence of Casein kinase I isoform alpha (Homo sapiens) (P48729 2-337 limits assumed): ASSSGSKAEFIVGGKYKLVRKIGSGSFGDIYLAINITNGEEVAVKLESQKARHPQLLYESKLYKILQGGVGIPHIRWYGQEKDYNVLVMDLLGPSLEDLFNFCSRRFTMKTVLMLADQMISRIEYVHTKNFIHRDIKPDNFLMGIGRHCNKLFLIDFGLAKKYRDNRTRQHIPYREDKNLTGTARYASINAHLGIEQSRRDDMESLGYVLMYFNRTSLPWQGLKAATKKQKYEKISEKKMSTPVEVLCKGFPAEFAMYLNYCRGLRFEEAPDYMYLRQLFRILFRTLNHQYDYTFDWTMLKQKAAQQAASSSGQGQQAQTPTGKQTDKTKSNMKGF
Sequence of Cyclin-dependent kinase 8 (Homo sapiens) (P49336 whole entry): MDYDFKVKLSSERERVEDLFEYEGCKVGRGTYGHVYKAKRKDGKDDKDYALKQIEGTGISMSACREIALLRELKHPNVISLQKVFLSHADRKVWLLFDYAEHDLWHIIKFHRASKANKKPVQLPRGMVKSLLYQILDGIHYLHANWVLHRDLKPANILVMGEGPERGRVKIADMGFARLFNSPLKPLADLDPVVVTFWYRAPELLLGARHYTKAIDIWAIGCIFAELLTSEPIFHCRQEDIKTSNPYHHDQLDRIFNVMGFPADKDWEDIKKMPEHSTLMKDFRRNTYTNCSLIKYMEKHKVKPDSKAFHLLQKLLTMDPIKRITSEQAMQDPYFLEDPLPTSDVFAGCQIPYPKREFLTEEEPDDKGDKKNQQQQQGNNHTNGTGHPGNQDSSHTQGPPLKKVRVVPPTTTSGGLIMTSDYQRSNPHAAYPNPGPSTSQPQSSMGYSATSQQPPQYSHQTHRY
Sequence of Serine/threonine-protein kinase PAK 3 (Homo sapiens) (O75914 whole entry, looked up): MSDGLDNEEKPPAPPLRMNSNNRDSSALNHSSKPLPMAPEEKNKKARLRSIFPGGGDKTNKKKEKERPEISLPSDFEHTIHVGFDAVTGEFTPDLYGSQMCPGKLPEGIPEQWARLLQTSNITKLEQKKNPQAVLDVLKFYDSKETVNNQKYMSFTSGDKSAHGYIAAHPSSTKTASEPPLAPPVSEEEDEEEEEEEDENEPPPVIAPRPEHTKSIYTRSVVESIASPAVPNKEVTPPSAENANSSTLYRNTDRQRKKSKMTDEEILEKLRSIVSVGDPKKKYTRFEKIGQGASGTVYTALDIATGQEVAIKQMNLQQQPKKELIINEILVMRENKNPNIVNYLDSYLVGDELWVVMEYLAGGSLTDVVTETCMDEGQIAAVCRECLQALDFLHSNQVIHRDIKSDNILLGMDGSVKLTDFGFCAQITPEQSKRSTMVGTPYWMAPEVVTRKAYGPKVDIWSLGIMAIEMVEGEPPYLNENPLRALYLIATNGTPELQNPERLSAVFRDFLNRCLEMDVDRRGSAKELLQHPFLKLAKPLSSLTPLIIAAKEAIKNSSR
Sequence of Serine/threonine-protein kinase Nek7 (Homo sapiens) (Q8TDX7 whole entry, looked up, canonical isoform): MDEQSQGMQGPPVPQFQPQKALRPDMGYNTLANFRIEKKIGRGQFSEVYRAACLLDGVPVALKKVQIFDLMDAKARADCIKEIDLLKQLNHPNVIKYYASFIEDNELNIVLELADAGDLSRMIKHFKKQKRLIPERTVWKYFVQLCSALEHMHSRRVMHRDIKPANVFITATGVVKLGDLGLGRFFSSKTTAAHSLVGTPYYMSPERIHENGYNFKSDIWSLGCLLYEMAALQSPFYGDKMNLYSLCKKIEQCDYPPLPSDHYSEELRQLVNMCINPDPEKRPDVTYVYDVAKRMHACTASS
Sequence of Focal adhesion kinase 1 (Homo sapiens) (Q05397 2-1052 limits assumed): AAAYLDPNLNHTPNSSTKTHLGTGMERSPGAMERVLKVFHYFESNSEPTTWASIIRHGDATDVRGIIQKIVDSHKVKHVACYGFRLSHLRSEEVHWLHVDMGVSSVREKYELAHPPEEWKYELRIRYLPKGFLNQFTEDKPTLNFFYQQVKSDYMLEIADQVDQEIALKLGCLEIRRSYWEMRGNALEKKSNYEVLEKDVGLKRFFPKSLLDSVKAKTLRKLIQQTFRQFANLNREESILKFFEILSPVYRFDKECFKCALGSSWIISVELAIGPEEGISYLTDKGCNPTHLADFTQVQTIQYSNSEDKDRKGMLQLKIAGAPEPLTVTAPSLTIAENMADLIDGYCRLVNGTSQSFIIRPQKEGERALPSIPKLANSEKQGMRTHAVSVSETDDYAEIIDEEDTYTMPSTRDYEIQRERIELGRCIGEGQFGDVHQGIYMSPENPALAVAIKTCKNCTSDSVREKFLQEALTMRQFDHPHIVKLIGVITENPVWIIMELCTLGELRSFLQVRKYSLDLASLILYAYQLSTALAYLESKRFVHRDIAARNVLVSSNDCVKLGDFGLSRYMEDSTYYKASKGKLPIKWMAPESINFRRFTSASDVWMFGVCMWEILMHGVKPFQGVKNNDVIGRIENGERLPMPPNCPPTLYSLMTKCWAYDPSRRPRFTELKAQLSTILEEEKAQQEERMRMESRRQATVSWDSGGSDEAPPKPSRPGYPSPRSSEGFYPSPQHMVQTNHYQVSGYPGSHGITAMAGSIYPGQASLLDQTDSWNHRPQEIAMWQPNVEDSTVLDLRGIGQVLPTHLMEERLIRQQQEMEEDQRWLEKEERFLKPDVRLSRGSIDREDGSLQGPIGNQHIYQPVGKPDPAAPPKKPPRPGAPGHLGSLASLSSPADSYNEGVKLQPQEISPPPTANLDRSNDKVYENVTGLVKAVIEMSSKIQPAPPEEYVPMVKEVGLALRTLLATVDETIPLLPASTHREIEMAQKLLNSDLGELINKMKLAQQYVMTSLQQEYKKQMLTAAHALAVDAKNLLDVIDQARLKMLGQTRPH
Sequence of Serine/threonine-protein kinase 17A (Homo sapiens) (Q9UEE5 whole entry): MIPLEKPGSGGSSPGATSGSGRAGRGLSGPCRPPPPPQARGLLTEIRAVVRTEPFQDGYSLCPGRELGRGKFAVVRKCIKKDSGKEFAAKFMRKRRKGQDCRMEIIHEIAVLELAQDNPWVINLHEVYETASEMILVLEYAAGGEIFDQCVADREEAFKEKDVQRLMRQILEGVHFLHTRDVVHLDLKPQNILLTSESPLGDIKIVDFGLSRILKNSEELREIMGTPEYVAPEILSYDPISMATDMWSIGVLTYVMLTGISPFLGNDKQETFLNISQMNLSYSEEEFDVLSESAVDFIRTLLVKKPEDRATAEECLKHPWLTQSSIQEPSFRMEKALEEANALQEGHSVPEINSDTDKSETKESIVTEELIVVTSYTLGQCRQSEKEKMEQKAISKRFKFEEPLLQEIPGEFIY

SMILES: CNc1cc(Oc2cc(C(=O)Nc3cc(N4CCN(C)CC4)cc(C(F)(F)F)c3)ccc2C)ncn1
- inhibition [1]: 5.3%
- inhibition [2]: -1.2%
- inhibition [3]: -1.9%
- inhibition [4]: 1.9%
- inhibition [5]: -8.6%

SMILES: CCN1CCN(Cc2ccc(NC(=O)c3ccc(C)c(/C=C/c4cnc5[nH]ccc5c4OC)c3)cc2C(F)(F)F)CC1
- residual activity [6]: 52%
- residual activity [7]: 100%
- inhibition [8]: 16.5%
- residual activity [9]: 100%
- inhibition [10]: 100%
- residual activity [11]: 66%

SMILES: CCN1CCN(Cc2ccc(NC(=O)c3ccc(C)c(Oc4ccnc5[nH]ccc45)c3)cc2C(F)(F)F)CC1
- inhibition [12]: 13.8%
- inhibition [13]: 33%
- inhibition [14]: 15.9%
- inhibition [15]: 19.8%
- inhibition [16]: 0.2%
- inhibition [17]: -5.6%
- inhibition [18]: inactive
- inhibition [19]: inactive
- inhibition [20]: 6.8%
- inhibition [21]: inactive
- inhibition [22]: 5.5%
- inhibition (RAW): Dose-Dependent Effect
